For series [1], the system named is WI-38. Put plainly: Concentration required for microscopically detectable alteration of the normal cell morphology in Wi-38 cells. Format: functional. To be noted: Homo sapiens. Summed up: (§1)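 Host-cell morphology inspected microscopically for detectable alteration, with compounds in growth medium at up to 200 or 400 μg/mL.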
Series [2] concerns Vero. Put plainly: Antiviral activity was measured against Parainfluenza virus-3 in african green monkey kidney (Vero B) cells. It counts as functional. To be noted: Chlorocebus sabaeus. Summed up: (§2)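 Inhibition of virus-induced cytopathogenicity scored in cell culture monolayers. Test compounds dissolved in growth medium at 100, 10, or 1 μg/mL or less.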
The test system of series [3] is HeLa. Put plainly: Antiviral activity was measured against Coxsackie virus B4 in HeLa cells. It counts as functional. Particulars: Homo sapiens. Summed up: (§3)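 Inhibition of virus-induced cytopathogenicity in cell culture. Compounds were dissolved in growth medium at 100, 10 or 1 μg/mL or less.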
In series [4] the test system is Vero. Put plainly: Antiviral activity was measured against forest virus in african green monkey kidney (Vero B) cells. It counts as functional. To be noted: Chlorocebus sabaeus. Summed up:
as §2

In series [5] the test system is Vero. Put plainly: Concentration required for microscopically detectable alteration of the normal cell morphology in Vero B cells. It counts as functional. Particulars: Chlorocebus sabaeus. Summed up:
as §1

The nature of series [6]: Antiviral activity was measured against Herpes simplex virus (HSV-1 KOS) in rabbit kidney cells. It counts as functional. To be noted: Oryctolagus cuniculus. Summed up: as §3
Series [7] concerns Vero. Put plainly: Antiviral activity was measured against Coxsackie virus B4 in african green monkey kidney (Vero B) cells. Format: functional. Particulars: Chlorocebus sabaeus. Summed up: as §2
Series [8] is described as follows: Antiviral activity was measured against Herpes simplex virus (HSV-2 G) in rabbit kidney cells. Format: functional. To be noted: Oryctolagus cuniculus. Summed up: as §2
Series [9] has as its system Vero. Put plainly: Antiviral activity was measured against Reo virus-1 in african green monkey kidney (Vero B) cells. Format: functional. To be noted: Chlorocebus sabaeus. Summed up: as §2
Series [10] deals with WI-38. As to the kind of experiment: Antiviral activity was measured against Rhino virus-1A in human diploid (WI-38) cells. It counts as functional. Summed up: as §2
The subject of series [11] is HeLa. Put plainly: Concentration required for microscopically detectable alteration of the normal cell morphology in HeLa cells. Format: functional. Particulars: Homo sapiens. Summed up: as §1
Series [12] can be described thus: Concentration required for microscopically detectable alteration of the normal cell morphology in PRK cells. It counts as functional. Particulars: Oryctolagus cuniculus. Summed up: as §1
In series [13] the test system is Vero. Put plainly: Antiviral activity was measured against Sindbis virus in african green monkey kidney (Vero B) cells. Format: functional. To be noted: Chlorocebus sabaeus. Summed up:
as §2

The test system of series [14] is WI-38. Put plainly: Antiviral activity was measured against Rhino virus-9 in human diploid (WI-38) cells. Format: functional. Summed up: as §2
Series [15] can be described thus: Antiviral activity was measured against vesicular stomatitis virus in rabbit kidney cells. To be noted: Oryctolagus cuniculus. Format: functional. Summed up:
as §3

Series [16] is described as follows: Antiviral activity was measured against Vaccinia virus in rabbit kidney cells. To be noted: Oryctolagus cuniculus. Format: functional. Summed up: as §3
Series [17] relates to Mus musculus. Put plainly: Toxicity of compound against mice was determined at a concentration of 250 mg/kg. Format: organism-based. Also noted: dose 250 mg/kg. Particulars: in vivo. Summed up:
(§4)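 Swiss mice (20-24 g) received a single intraperitoneal dose of 100-2,000 mg/kg. Compound was suspended in distilled water containing 0.2 g Tween 80 and 0.2 g (carboxymethyl)cellulose per 100 mL. Mice were followed for 14 days for acute toxicity.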

Series [18] relates to Mus musculus. As to the kind of experiment: Toxicity of compound against mice was determined at a concentration of 2000 mg/kg. It counts as organism-based. The arrangement: dose 2000 mg/kg. To be noted: in vivo. Summed up: as §4
The test system of series [19] is Mus musculus. Put plainly: Efficacy expressed as number of surviving mice infected with herpetic encephalitis at dose of 0 mg/kg. Format: functional.
In series [20] the test system is Mus musculus. As to the kind of experiment: Toxicity of compound against mice was determined at a concentration of 750 mg/kg. Format: organism-based. To be noted: in vivo. Also noted: dose 750 mg/kg. Summed up: as §4
Series [21] relates to Mus musculus. As to the kind of experiment: Toxicity of compound against mice was determined at a concentration of 100 mg/kg. It counts as organism-based. Also noted: dose 100 mg/kg. Particulars: in vivo. Summed up:
as §4

For series [22], the system named is Mus musculus. As to the kind of experiment: Toxicity of compound against mice was determined at a concentration of 1200 mg/kg. The arrangement: dose 1200 mg/kg. Format: organism-based. Particulars: in vivo. Summed up: as §4
Series [23] is described as follows: Antiviral activity was measured against vaccinia virus in rabbit kidney cells. It counts as functional. To be noted: Oryctolagus cuniculus. Summed up:
as §3

The test system of series [24] is HeLa. Put plainly: Antiviral activity was measured against vesicular stomatitis virus in HeLa cells. It counts as functional. Particulars: Homo sapiens. Summed up: as §3
Series [25] has as its system Mus musculus. As to the kind of experiment: Efficacy expressed as number of surviving mice infected with herpetic encephalitis at dose of 150 mg/kg. Format: functional. Summed up: (§5)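 Young mice (10 g) were inoculated intracerebrally with 0.03 mL of herpes simplex virus suspension containing ca. 4 CCID50. Compound was given at 75 or 150 mg/kg per day as two daily intraperitoneal injections for 4 days. Read-out was the number of surviving mice.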

A short description of series [26]: Number of living cells on the proliferation of mouse myeloma cells SP2 was measured at concentration 100 ug/mL at 48 hr. Format: functional. Summed up:
(§6)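 Mouse myeloma SP2 cells seeded at 123 × 10^3 cells and exposed to compound at 1, 10 or 100 μg/mL in growth medium. Living cells counted at 0, 48 and 96 h alongside untreated controls.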

The nature of series [27]: Concentration required to reduce RNA synthesis in primary rabbit kidney cells using [3H-5]-Urd incorporation. It counts as functional. To be noted: Oryctolagus cuniculus, read-out: ID50 (the source's name). Summed up:
(§7)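 Primary rabbit kidney cells with compounds in growth medium at 100, 10, or 1 μg/mL or less. Cell number and incorporation of [3H-methyl]dThd (DNA), [3H-5]Urd (RNA) or [3H2-4,5]leucine (protein) measured. ID50 taken as the dose giving 50% reduction in cell number or in DNA, RNA or protein synthesis.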

For series [28], the species on record is Mus musculus. As to the kind of experiment: Efficacy expressed as number of surviving mice infected with herpetic encephalitis at dose of 75 mg.kg. Format: functional. Summed up:
as §5

The nature of series [29]: Concentration required to reduce DNA synthesis in primary rabbit kidney cells using [3H-Methyl]-dThd incorporation. To be noted: Oryctolagus cuniculus, read-out: ID50 (the source's name). Format: functional. Summed up: as §7
A short description of series [30]: Number of living cells on the proliferation of mouse myeloma cells SP2 was measured at concentration 100 ug/mL at 96 h. It counts as functional. Summed up: as §6
Series [31] in a line: Dose required to reduce primary rabbit kidney cell growth. Format: functional. To be noted: Oryctolagus cuniculus, read-out: ID50 (the source's name). Summed up:
as §7

Series [32] can be described thus: Antiviral activity was measured against Vesicular stomatitis virus in rabbit kidney cells. Particulars: Oryctolagus cuniculus. It counts as functional. Summed up: as §3

Converted amounts (≈) assume the structure as drawn. Some results are limits rather than exact numbers.

Consider `Nc1nc(O)c2c(n1)[nH]c[n+]2C1O[C@H](CO)[C@H](O)[C@H]1O` (stereo partly specified), for which the MCC is above 400 µg/mL in the series with WI-38 [1]; above 200 µg/mL in the series on Vero [2]; above 400 µg/mL in the series on HeLa [3]; above 200 µg/mL in the series with Vero [4]; 400 µg/mL in the series with Vero [5]; above 400 µg/mL in [6]. The MCC in the series on Vero [7] is above 200 µg/mL; in series [8], above 400 µg/mL; in the series with Vero [9] it was above 200 µg/mL; with WI-38 [10], above 200 µg/mL; in the series with HeLa [11], above 400 µg/mL; in series [12], above 400 µg/mL. Moreover, the MCC in the series on Vero [13] and in the series with WI-38 [14] was above 200 µg/mL throughout.
Take `O=c1ccn(C2O[C@H](CO)[C@H](O)[C@H]2O)c(=O)[nH]1` (stereo partly specified): the MCC is above 400 µg/mL in the series with WI-38 [1]; above 400 µg/mL in the series with Vero [2]; above 400 µg/mL with HeLa [3]; above 200 µg/mL in [15]; above 400 µg/mL in the series on Vero [4]; above 400 µg/mL in the series with Vero [5]. In addition, the MCC in series [6] was 300 µg/mL; with Vero [7] it was above 400 µg/mL; in [8] it was 300 µg/mL; with Vero [9], above 400 µg/mL; in [16] it was 150 µg/mL; in the series on WI-38 [10], above 400 µg/mL. Further, the MCC (with HeLa [11]; in series [12]; in the series on Vero [13]; in the series with WI-38 [14]) was above 400 µg/mL throughout.
For the compound `Nc1nc2c(ncn2COCCO)c(=O)[nH]1` [ACYCLOVIR], the “No. of dead mice” value amounted to 0 with Mus musculus [17]; 7 in the series on Mus musculus [18]; 1 in the series on Mus musculus [20]; 0 in the series with Mus musculus [21]; 7 in the series with Mus musculus [22]. The same compound displayed an Efficacy with Mus musculus [19] of 0 mg/kg.
As to `Nc1nccc2c1ncn2[C@@H]1C[C@H](CO)[C@@H](O)[C@H]1O` [3-DEAZAARISTEROMYCIN A], the MCC with WI-38 [1] was above 400 µg/mL; in the series with Vero [2], 0.2 µg/mL; in the series on HeLa [3], above 400 µg/mL; in series [15], 0.7 µg/mL; in the series with Vero [4] it was above 400 µg/mL; in the series with Vero [5] it was at least 400 µg/mL. The MCC in series [23] is 2 µg/mL; in series [6], above 400 µg/mL; in the series with Vero [7], 0.7 µg/mL; in [8] it was above 400 µg/mL; in the series with Vero [9], 2 µg/mL; in the series with WI-38 [10], above 400 µg/mL. Also, the MCC in the series with HeLa [11] is at least 400 µg/mL; in series [12], above 400 µg/mL; with HeLa [24] it was 2 µg/mL; in the series with Vero [13], above 400 µg/mL; in the series on WI-38 [14] it was above 400 µg/mL.
With `Nc1ccn([C@@H]2O[C@H](CO)[C@H](O)[C@H]2O)c(=O)n1`, the MCC with WI-38 [1] was 400 µg/mL; in the series on Vero [2], above 100 µg/mL; in the series on HeLa [3] it was above 100 µg/mL; in the series with Vero [4], above 200 µg/mL; in the series on Vero [5] it was above 200 µg/mL; in series [6], 20 µg/mL. In addition, the MCC was above 100 µg/mL in the series on Vero [7]; 20 µg/mL in series [8]; above 100 µg/mL in the series with Vero [9]; 20 µg/mL in [16]; above 400 µg/mL in the series with WI-38 [10]; 200 µg/mL with HeLa [11]. Moreover, the MCC in series [12] was above 200 µg/mL; in the series with Vero [13], above 40 µg/mL; in the series on WI-38 [14], above 400 µg/mL; in series [32], above 100 µg/mL. The “No. of dead mice” value in the series on Mus musculus [17] was 0; in the series on Mus musculus [18], 1; in the series on Mus musculus [20], 0; in the series on Mus musculus [21], 0; with Mus musculus [22], 0. Besides, the figures for the Efficacy in the series with Mus musculus [25], in the series on Mus musculus [19] and in the series filed under Mus musculus [28] were 2 mg/kg, 0 mg/kg and 1 mg/kg, respectively. Further, the “No. of living cells” value in [26] is on record as 0.056; in [30] it was 0. In addition, the IC50 in [27] is 60 µg/mL (≈ 247 µM); in series [29], 84 µg/mL (≈ 345 µM); in [31], 72 µg/mL (≈ 296 µM).
Turning to `Cc1cn([C@@H]2O[C@H](CO)[C@@H](O)[C@H]2O)c(=O)[nH]c1=O`, the MCC (with WI-38 [1]; with Vero [2]; in the series with HeLa [3]; in the series with Vero [4]; with Vero [5]; in series [6]) was above 400 µg/mL throughout. The MCC (in the series on Vero [7]; in [8]; in the series on Vero [9]; with WI-38 [10]; in the series with HeLa [11]; in [12]) was above 400 µg/mL in each case. For the same compound, the MCC with Vero [13] and with WI-38 [14] was above 400 µg/mL throughout.

Source of the values: ChEMBL document CHEMBL1123394, “Systematic synthesis and biological evaluation of alpha- and beta-D-xylofuranosyl nucleosides of the five naturally occurring bases in nucleic acids and related analogues” (J Med Chem, 1986).
